Entries after “also recorded” stand apart in the source; their conditions may differ.

Common to all, as to format: biochemical
Test [1] concerns the target T1, OPA1 (195—960) (Homo sapiens, UniProt O60313).
T1 sequence (O60313 195-960): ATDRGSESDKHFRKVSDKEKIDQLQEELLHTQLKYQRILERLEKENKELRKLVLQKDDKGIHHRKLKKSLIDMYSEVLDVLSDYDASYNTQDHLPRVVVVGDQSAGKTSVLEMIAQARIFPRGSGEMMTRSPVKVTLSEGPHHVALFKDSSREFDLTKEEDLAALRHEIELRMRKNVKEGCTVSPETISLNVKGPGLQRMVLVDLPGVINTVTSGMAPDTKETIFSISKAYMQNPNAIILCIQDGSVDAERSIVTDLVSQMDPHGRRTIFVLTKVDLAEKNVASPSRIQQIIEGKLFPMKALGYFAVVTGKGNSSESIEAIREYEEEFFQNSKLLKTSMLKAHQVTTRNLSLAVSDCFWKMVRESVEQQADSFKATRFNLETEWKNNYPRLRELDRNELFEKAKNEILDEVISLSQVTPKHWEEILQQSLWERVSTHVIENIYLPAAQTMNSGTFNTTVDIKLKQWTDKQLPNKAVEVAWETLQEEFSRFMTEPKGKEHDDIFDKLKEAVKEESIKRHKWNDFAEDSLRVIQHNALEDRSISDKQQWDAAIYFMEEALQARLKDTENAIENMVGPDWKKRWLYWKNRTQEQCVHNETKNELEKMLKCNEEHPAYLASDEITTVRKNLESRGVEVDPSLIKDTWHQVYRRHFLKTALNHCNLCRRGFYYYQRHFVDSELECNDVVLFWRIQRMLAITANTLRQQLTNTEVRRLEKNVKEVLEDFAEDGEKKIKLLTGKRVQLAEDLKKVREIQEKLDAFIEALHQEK
As to the kind of experiment: Liposome-dependent malachite green GTPase activity assay, OPA1. The following applies: read-out: Potency of inhibition, OPA1; data not shown. A digest of the protocol:
(§1)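 Ni-NTA-purified E. coli enzyme (tag removed for dynamin-1, OPA1), 0.6 μM, preincubated 20 min RT with 80:20 soybean polar lipid:cardiolipin liposomes (0.1 mg/mL) and compound or DMSO; started by 1 mM GTP at 37 °C in 10 mM Hepes pH 7.0, 100 mM KCl, 4 mM MgCl2, 1% DMSO. EDTA stop, malachite green, A650 to phosphate rate; IC50 4-parameter fit.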

For test [2], the target named is Human DRP1 (1—699) (Homo sapiens, UniProt O00429). The test is described as follows: Liposome-dependent malachite green GTPase activity assay, DRP1. A digest of the protocol:
as §1

The target in test [3] is DRP1 (Homo sapiens, UniProt O00429). The test is described as follows: Malachite green GTPase activity assay in the absence of liposomes, DRP1. The note with it: dose response in presence vs absence of liposomes.
Chain of DRP1 (O00429 1-699 isoform O00429-4): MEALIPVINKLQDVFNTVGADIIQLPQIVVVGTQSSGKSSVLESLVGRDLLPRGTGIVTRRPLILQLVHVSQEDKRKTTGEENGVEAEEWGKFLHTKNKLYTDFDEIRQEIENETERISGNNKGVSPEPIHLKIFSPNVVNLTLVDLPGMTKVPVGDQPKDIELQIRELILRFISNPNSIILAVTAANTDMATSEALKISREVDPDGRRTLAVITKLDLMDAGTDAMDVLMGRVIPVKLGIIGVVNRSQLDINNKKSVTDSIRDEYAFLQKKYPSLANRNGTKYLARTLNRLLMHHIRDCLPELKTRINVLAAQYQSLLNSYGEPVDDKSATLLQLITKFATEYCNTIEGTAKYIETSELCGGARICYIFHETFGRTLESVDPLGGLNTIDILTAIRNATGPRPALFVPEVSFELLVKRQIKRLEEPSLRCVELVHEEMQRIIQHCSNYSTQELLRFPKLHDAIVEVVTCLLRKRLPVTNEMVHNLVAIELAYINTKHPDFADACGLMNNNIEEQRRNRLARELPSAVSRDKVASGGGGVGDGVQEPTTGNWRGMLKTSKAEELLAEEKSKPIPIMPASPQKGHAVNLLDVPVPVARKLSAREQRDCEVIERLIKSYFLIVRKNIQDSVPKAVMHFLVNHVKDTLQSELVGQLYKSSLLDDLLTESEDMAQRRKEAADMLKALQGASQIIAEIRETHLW
Test [4] deals with T2, dynamin-1 (1—752) (Homo sapiens, UniProt Q05193).
T2 sequence (Q05193 1-752): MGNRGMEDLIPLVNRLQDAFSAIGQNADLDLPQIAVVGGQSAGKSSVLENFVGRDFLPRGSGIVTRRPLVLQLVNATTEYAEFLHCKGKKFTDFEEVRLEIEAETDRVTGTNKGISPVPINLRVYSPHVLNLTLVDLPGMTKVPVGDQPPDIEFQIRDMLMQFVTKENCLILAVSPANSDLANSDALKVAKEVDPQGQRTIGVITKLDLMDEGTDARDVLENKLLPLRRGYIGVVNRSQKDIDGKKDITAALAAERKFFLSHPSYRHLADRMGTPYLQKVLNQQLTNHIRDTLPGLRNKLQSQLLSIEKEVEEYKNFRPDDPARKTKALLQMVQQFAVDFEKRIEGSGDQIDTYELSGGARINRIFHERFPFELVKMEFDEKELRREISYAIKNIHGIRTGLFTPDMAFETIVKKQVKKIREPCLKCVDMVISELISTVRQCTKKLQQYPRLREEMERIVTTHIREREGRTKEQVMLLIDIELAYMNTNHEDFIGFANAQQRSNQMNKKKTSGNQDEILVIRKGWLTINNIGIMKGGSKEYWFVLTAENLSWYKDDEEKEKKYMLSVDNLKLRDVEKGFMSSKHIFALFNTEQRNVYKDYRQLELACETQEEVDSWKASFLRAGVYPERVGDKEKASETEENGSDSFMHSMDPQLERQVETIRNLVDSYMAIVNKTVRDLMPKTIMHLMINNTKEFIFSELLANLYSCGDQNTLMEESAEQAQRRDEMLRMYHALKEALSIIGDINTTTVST
As to the kind of experiment: Liposome-dependent malachite green GTPase activity assay, dynamin-1. The following applies: read-out: Potency of inhibition, dynamin-1; data not shown. Put shortly: as §1

Chain of Human DRP1 (1—699) (O00429 1-699 isoform O00429-4): as the sequence (O00429 1-699 isoform O00429-4) above

Regarding `Nc1nc2c(ncn2[C@@H]2O[C@H](COP(=O)(O)OP(=O)(O)OP(O)(O)=S)[C@@H](O)[C@H]2O)c(=O)[nH]1` [GTPγS], the IC50 in test [1] fell in the range of 300 to 500 µM; in test [2] (read-out: Potency of inhibition, DRP1, data not shown), 300 to 500 µM; in test [4], 300 to 500 µM. Also, in test [3], the “Potency/activity in the absence of liposomes” value was “unaffected by liposomes”.

Turning to `COc1cc(-n2c(=S)[nH]c3ccccc3c2=O)c(Cl)cc1Cl` [mdivi-1], the “Inhibition of DRP1 GTPase activity (in words)” value in test [2] (presence of liposomes, up to 100 μM compound concentration) is on record as “did not inhibit oligomeric DRP1 GTPase activity; also recorded: do not inhibit DRP1 up to 100 μM”.

The values are drawn from publication PMC6626631 (Biochemical and biophysical research communications, 2018).
